Consider 56 compounds from PubChem BioAssay AID463210 (The Scripps Research Institute Molecular Screening Center, 2010).

The whole screen tested about 330,000 compounds, of which about 300 (0.091%) were called active. The list comes from a sample in which actives are over-represented; it also holds similar structures and randomly drawn compounds. A number with no mark means an inactive call.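 Rule for the calls: active = percent activation above the screen-wide mean plus 3 SD (cut at about 25% in these data); inactive = the rest.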

The target in this assay is Caspase-7 (Homo sapiens) (UniProt P55210). The assay can be described thus: procaspase-7 activators, primary screen, counter-screen for procaspase-3 activator project, biochemical, absorbance, HTS, human (AID 463210). The note with it: recombinant procaspase-7, Ac-DEVD-pNA absorbance 405 nm; at 8.5 µM; active compounds read high; D23A/D198A/D206A triple mutant, cannot self-cleave; scale: DMSO 0, 5 µM enzyme 100. Put shortly: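 Replicates: singlicate. Assay system: Procaspase-7 triple mutant (PC-7 D3A). Signal: 405 nm absorbance of p-nitroaniline. Times: 1 h preincubation, 2 h reaction. Buffer or medium: Zinc-free HEPES pH 7.4 with 300 mM NaCl, 0.01% Triton X-100. Also added: DEVD-pNA substrate. Benchmarks: DMSO wells as 0%, DMSO with 5 µM added PC-7 as 100%.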
Chain of Caspase-7 (Homo sapiens) (P55210 whole entry D23A/D198A/D206A): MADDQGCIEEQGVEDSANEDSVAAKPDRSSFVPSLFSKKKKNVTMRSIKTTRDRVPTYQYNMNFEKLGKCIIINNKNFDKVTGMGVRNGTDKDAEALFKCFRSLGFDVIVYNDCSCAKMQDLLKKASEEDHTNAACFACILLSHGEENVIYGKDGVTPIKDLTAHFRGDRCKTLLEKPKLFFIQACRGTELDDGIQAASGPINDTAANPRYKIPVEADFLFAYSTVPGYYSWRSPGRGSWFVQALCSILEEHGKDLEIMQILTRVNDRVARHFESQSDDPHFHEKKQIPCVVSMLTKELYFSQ
Background: The purpose of a counterscreen is to sort out artefacts and off-target activity.
As for `O=C(C[n+]1cc(-c2ccc(Cl)c(Cl)c2)n2c1CCC2)c1cccs1`, the activation was 5.63%.

As for `O=C(NCCCO)/C(=C\C=C\c1ccccc1)NC(=O)c1ccccc1Cl`, the activation was 0.01%.

With `COc1ccccc1CNC(=O)CN1CCC(n2cnc3cc(F)ccc32)CC1`, the activation is -8.61%.

As for `O=C(NCCc1ccco1)c1ccc(OCc2cn3ccccc3n2)cc1`, the activation is 15.8%.

Take `Cc1ccc(CSCCNC(=O)CN(c2ccc(F)cc2)S(C)(=O)=O)cc1`: the activation is -2.84%.

As to `CCN(C(=O)COC(=O)c1ccc(COc2ccc3c(C)cc(=O)oc3c2)cc1)C1CCS(=O)(=O)C1` (stereo unspecified), the activation was 11%.

With `Cc1nccn1CCC1CCCCN1C(=O)CCc1nnc(-c2ccsc2)o1` (stereo unspecified), the activation was 0.42%.

With `Cc1ccc2c(C)c(C(=O)N3CCN(c4ccncc4)CC3)oc2c1C`, the activation was 0%.

`NS(=O)(=O)c1ccc(CCNC(=O)COC(=O)COc2cccc(C(F)(F)F)c2)cc1`: the activation is -7.58%.

Consider `COc1cc(OC)cc(C(=O)NC2CCN(C(=O)N3c4ccccc4Sc4ccccc43)CC2)c1`, for which the activation is 2.43%.

For `COc1ccc(CNC(=O)COC(=O)CCS(=O)(=O)c2ccc(C)cc2)cc1OC`, the activation is 6.34%.

As to `COCC1CCCN(C(=O)c2ccc3oc(C(C)C)nc3c2)C1` (stereo unspecified), the activation was -9.62%.

Turning to `COc1ccccc1N1N=C(c2cccs2)CC1c1ccccc1` (stereo unspecified), the activation is -22.6%.

On to `CCOC(=O)C1(CCOC)CCN(Cc2ccc(C(=O)OC)cc2)CC1`, for which the activation was 1.4%.

Regarding `O=C(c1cccc(-n2cccc2)c1)N1CCN(S(=O)(=O)c2ccc(F)cc2)CC1`, the activation was 3.36%.

As for `CCCc1c(C(=O)N/N=C(\C)CCc2ccc(OC)cc2)nnn1-c1nonc1N`, the activation was 2.5%.

As for `CCn1c(N)c(Br)c(=O)[nH]c1=O`, the activation is 12.7%.

As for `CC1=C(N2CCN(c3ncccn3)CC2)CCC1=O`, the activation is -1.68%.

Regarding `CN1CCN(c2ccccc2NC(=O)COc2ccc(C3CCCCC3)cc2)CC1`, the activation is 6.3%.

On to `CCCSc1ncccc1C(=O)O`, for which the activation was 5.5%.

Take `COc1ccc(C(CC(=O)N2CCN(c3ccccc3)CC2)c2c(O)cc(OC)cc2OC)cc1` (stereo unspecified): the activation is 5.61%.

Take `O=S(=O)(Oc1ccccc1C(=S)N1CCOCC1)c1ccc(Cl)cc1`: the activation was 5.11%.

Consider `COc1ccc(CCNC(=O)CN2C(=O)COc3ccc(S(=O)(=O)N4CCCC4)cc32)cc1OC`, for which the activation is -1.51%.

For `O=C(COc1cccc2c1CCNC2=O)NC1CCCCC1`, the activation was -3.37%.

`C/C(=N/NC(=O)CSc1ccccn1)c1ccc([N+](=O)[O-])cc1`: the activation is 1.61%.

For the compound `O=C(O)c1cc(S(=O)(=O)NC2CCCc3ccccc32)ccc1O` (stereo unspecified), the activation was -8.22%.

On to `COc1ccc(C2=NS(=O)(=O)N(C)C(C(=O)N(C)Cc3ccccc3)=C2)cc1`, for which the activation was 1.33%.

As to `O=C(NC1CCCC1)C(c1ccco1)N(C(=O)c1csnn1)c1ccccc1` (stereo unspecified), the activation is 6.3%.

As to `CC(=O)Oc1ccc2c(C)c(CC(C)O)c(=O)oc2c1` (stereo unspecified), the activation was 29.6% (active).

In the case of `COc1ccc2sc(-c3ccc(S(C)(=O)=O)cc3)c(-c3ccc(C(N)=O)cc3)c2c1`, the activation is -9.45%.

As to `CC(=O)N1c2ccc(S(=O)(=O)N3CCCC(C(=O)NCc4ccc(Cl)cc4)C3)cc2CC1C` (stereo unspecified), the activation was 1.56%.

In the case of `Cc1cc(C)c(S(=O)(=O)NCC2CCC(C(=O)NCc3ccc4c(c3)OCO4)CC2)c(C)c1` (stereo unspecified), the activation is 10.5%.

Consider `O=C1CCCCN1CCCC(=O)N1CCCC(Nc2ccc(F)cc2)C1` (stereo unspecified), for which the activation was -11.7%.

In the case of `CN(CC(=O)Nc1ccccc1Cl)C(=O)c1ccccc1SCC(=O)N1CCCC1`, the activation is 5.38%.

As to `CSCCC(NS(=O)(=O)c1ccc(C)cc1)C(=O)NCCc1c[nH]c2ccccc12` (stereo unspecified), the activation was -0.01%.

For `COc1ccc2c(c1)C(NS(=O)(=O)OCC(Cl)(Cl)Cl)CCC2` (stereo unspecified), the activation is -4.56%.

For `COc1ccc(OC)c(S(=O)(=O)Nc2cccc(-c3ccc4nncn4n3)c2)c1`, the activation is 5.81%.

As for `COc1ccc(CSc2nc(N3CCOCC3)c3c(c2C#N)CC(C)(C)OC3)cc1`, the activation is -0.56%.

In the case of `Cc1ccc(S(=O)(=O)NCCC(=O)OCC(=O)N(C)c2ccccc2)cc1`, the activation is 1.61%.

On to `COC(=O)Cc1c(C)c2ccc(OCC(=O)NCc3ccc4c(c3)OCO4)cc2oc1=O`, for which the activation is 13.2%.

`COc1cc(N=Cc2c(O)c3ccccc3oc2=O)c(OC)cc1Cl`: the activation is 14.3%.

Take `CCCCNS(=O)(=O)c1ccc2nc(SCC(=O)Nc3cc(C)cc(C)c3)[nH]c2c1`: the activation was 7.82%.

For the compound `CC1(c2nnc(Cc3ccccc3)o2)CC(c2ccccc2F)=NO1` (stereo unspecified), the activation was -4.57%.

For `Fc1ccc(N2N=C(c3cccs3)CC2c2ccco2)c(F)c1` (stereo unspecified), the activation was 51% (active).

In the case of `O=C(NCCS(=O)(=O)N1CCN(c2ccccc2F)CC1)c1ccc(Br)o1`, the activation was 10.8%.

For `CCOC(=O)c1cccc(NC(=O)c2ccc(F)cc2F)c1`, the activation is -3.97%.

Take `Cn1cnnc1Sc1ccc(S(C)(=O)=O)cc1[N+](=O)[O-]`: the activation was 6.34%.

As to `O=C(c1cn(-c2ccccc2)nc1-c1cccnc1)N1CCN(S(=O)(=O)c2ccccc2F)CC1`, the activation is 11.3%.

Consider `CC(C)C1Nc2c(C(=O)O)cccc2C(Nc2ccccc2C(=O)O)C1(C)C` (stereo unspecified), for which the activation is -0.22%.

Consider `COC(=O)CC1=NN(c2nc(C)cc(C)n2)C(=O)C1`, for which the activation is 2.23%.

As to `CC(C)(C)c1ccc(/C=C2\Oc3c(ccc(O)c3CN3CCN(CCO)CC3)C2=O)cc1`, the activation is -5.14%.

`COc1ccc(CN(C(=O)CSc2nnc(-c3ccc(OC)c(OC)c3)o2)c2ccc(F)cc2)cc1`: the activation was -3.3%.

As to `CCOc1ccc2c(c1)c(=O)c(S(=O)(=O)c1ccc(C)cc1)cn2CC`, the activation was -6.47%.

For `Cc1cccc(-n2c(SCC(=O)Nc3cccc(S(=O)(=O)NC4=NCCCCC4)c3)nc3ccccc3c2=O)c1C`, the activation is -0.51%.

For `OCCC1CN(Cc2cccn2-c2nccs2)CCN1CCc1ccccc1` (stereo unspecified), the activation was 3.58%.

`COc1cccc(NC(=O)Cn2c3ccccc3c3nc4n(c(=O)c32)CCS4)c1`: the activation was 9.71%.
